Assay [1] in a line: reduced viability of SK-BR-3 breast cancer cells – cell-based, 24 h, human, pilot screen (AID 572;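 active = viability at or below 10% of carrier control in both of two separate runs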;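 also: compound exposure lasted between 18 and 24 h rather than exactly 24 h; 100% = carrier-treated control wells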). Conditions: SK-BR-3 viability, CellTiter-Glo luminescence, at 10 µM, stronger effect = lower value. A general note: In ATP-based viability assays light output follows the ATP content of the culture.
Assay [2] in a line: HUVEC growth inhibition – cell-based, human, primary screen (AID 575;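 active = viability at or below 30% in both replicate assays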;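 also: 100% = median of untreated cell wells with 0.1% DMSO on each plate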). The following applies: HUVEC proliferation, CellTiter-Glo luminescence, 72 h; at 10 µM; stronger effect = lower value. Put shortly: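 Test system – primary HUVEC, no more than 12 passages · Dosing – one dose, 10 µM final, 0.1% DMSO · Times – 72 h treatment at 37 °C · Measured by – ATP-based CellTiter-Glo luminescent read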

Assay [3] can be described thus: H69AR cell proliferation blockers – human, duplicate replicates, primary screen (AID 580).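 Also: 100% = mean luminescence of untreated wells and 0% = no signal.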 Conditions: H69AR lung tumor cells viability, ATP luminescence, 72 h; at 10 µM; stronger effect = lower value.
Assay [4] is described as follows: MRP1 drug-resistance reversers in H69AR cells – cell-based, doxorubicin co-treatment, pilot screen (AID 601;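 active = viability loss from added drug above about 55%, and viability with drug at most 40%, in both replicates, limit read from the data, passing the limit was not always enough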). Conditions: CellTiter-Glo, 72 h, at 10 µM; for differential viability (reversal): stronger effect = higher value.
Assay [5] can be described thus: yeast transport mutant growth inhibition pilot in 384-well plates, post-Golgi transport modulator project (AID 636; in the data active = inhibition above about 31%). The following applies: absorbance 615 nm, about 18 h, stronger effect = higher value.
The nature of assay [6]: growth suppression of yeast trafficking mutant, preliminary HTS, modulators of trafficking downstream of Golgi apparatus project, 1536-format plate, OD 615 nm (AID 637; in the data active = inhibition above about 30%). Conditions: yeast transport mutant growth, absorbance 615 nm, 18 h; stronger effect = higher value.
Setting [7] is: H69AR cells + 2 uM doxorubicin, measured here: viability with 2 uM doxorubicin, stronger effect = lower value.
Where [8] appears, read: H69AR cells, compound alone cytotoxicity.

The source made the active and inactive calls.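 The calls were made as follows, unless noted: active = viability at or under a set limit in both replicates, limit being median viability minus 3 SD (cut at about 48% in these data, passing the limit was not always enough); inconclusive = at or under the limit in just one replicate; inactive = at or above the limit in both replicates.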

One may read the viability as a read-out of living cells in per cent, often relative to untreated cells. By inhibition is commonly meant the drop in the measured response relative to a control, in per cent.

`O=C(CN1CCN(c2ccc(F)cc2)CC1)OCc1ccccc1`: the viability in assay [1] is 95% (inactive); in assay [2], 105% (inactive); in assay [3], 92.6% (inactive); in assay [4] (setting [7]) it was 84.7%; in assay [4] (setting [8]), 92.6%. The differential viability (reversal) in assay [4] (H69AR cells + 2 uM doxorubicin) is 7.9% (inactive). In addition, the inhibition in assay [5] is -4.4% (inactive); in assay [6], 3.64% (inactive).

In the case of `O=C(c1ccc(S(=O)(=O)N2CCC(c3nc4ccccc4s3)CC2)cc1)N1CCOCC1`, the viability in assay [1] was 97% (inactive); in assay [2], 100% (inactive); in assay [3], 71.4% (inactive); in assay [4] (setting [7]), 100%; in assay [4] (setting [8]), 71.4%. Besides, the differential viability (reversal) in assay [4] (H69AR cells + 2 uM doxorubicin) is -28.7% (inactive). In addition, the inhibition in assay [5] was -5.34% (inactive); in assay [6], 3.64% (inactive).

Take `Cc1cc(C(=O)CSc2nnc(-c3ccccc3)n2C)c(C)n1C`: the viability was 83% (inactive) in assay [1]; 107% (inactive) in assay [2]; 95.5% (inactive) in assay [3]; 98.5% in assay [4] (setting [7]); 95.5% in assay [4] (setting [8]). In assay [4] (H69AR cells + 2 uM doxorubicin), the differential viability (reversal) is -3% (inactive). Also, the inhibition in assay [5] is 1.78% (inactive); in assay [6] it was 0.73% (inactive).

For `CC(=O)OCC(=O)[C@@]1(O)CC[C@H]2[C@@H]3CCC4=CC(=O)CC[C@]4(C)[C@H]3C(=O)C[C@@]21C`, the viability was 108% (inactive) in assay [1]; 95.9% (inactive) in assay [2]; 104% (inactive) in assay [3]; 95.2% in assay [4] (setting [7]); 104% in assay [4] (setting [8]). The differential viability (reversal) in assay [4] (H69AR cells + 2 uM doxorubicin) was 8.62% (inactive). For the same molecule, the values for the inhibition in assay [5] and in assay [6] were -4.55% (inactive) and -1.33% (inactive), respectively.

Take `COc1cccc(-c2cc(C(=O)Nc3c(C)nn(Cc4ccccc4)c3C)no2)c1`: the viability in assay [1] was 158% (inactive); in assay [2], 82.6% (inactive); in assay [3], 98.2% (inactive); in assay [4] (setting [7]), 89.5%; in assay [4] (setting [8]), 98.2%. Further, the differential viability (reversal) in assay [4] (H69AR cells + 2 uM doxorubicin) was 8.66% (inactive). Besides, the results for the inhibition in assay [5] and in assay [6] were -5.81% (inactive) and -7.33% (inactive), respectively.

As to `CCOC(=O)CNC(=O)CSc1nnnn1-c1cc(C)ccc1C`, the viability in assay [1] is 105% (inactive); in assay [2], 105% (inactive); in assay [3], 110% (inactive); in assay [4] (setting [7]) it was 98.1%; in assay [4] (setting [8]) it was 110%. The differential viability (reversal) in assay [4] (H69AR cells + 2 uM doxorubicin) was 12.1% (inactive). The inhibition is -2.08% (inactive) in assay [5] and -1.48% (inactive) in assay [6].

For the molecule `Cc1ccc(C)c(NS(=O)(=O)c2ccc(NC(=O)c3ccco3)cc2)c1`, the viability in assay [1] was 72% (inactive); in assay [2] it was 78.5% (inactive); in assay [3], 90.5% (inactive); in assay [4] (setting [7]), 96.1%; in assay [4] (setting [8]), 90.5%. For the same molecule, the differential viability (reversal) in assay [4] (H69AR cells + 2 uM doxorubicin) was -5.62% (inactive). Also, the results for the inhibition in assay [5] and in assay [6] were -8.92% (inactive) and -6.91% (inactive), respectively.

Regarding `Cc1cccc(C)c1-n1nnnc1SCSc1nnnn1-c1c(C)cccc1C`, the viability was 92% (inactive) in assay [1]; 66.8% (inactive) in assay [2]; 72.1% (inactive) in assay [3]; 73.3% in assay [4] (setting [7]); 72.1% in assay [4] (setting [8]). The differential viability (reversal) in assay [4] (H69AR cells + 2 uM doxorubicin) was -1.23% (inactive). The inhibition in assay [5] was -7.81% (inactive); in assay [6] it was -0.73% (inactive).

Take `CN(C(=O)c1ccccn1)c1nnc(-c2cccnc2)s1`: the viability was 97% (inactive) in assay [1]; 90.6% (inactive) in assay [2]; 111% (inactive) in assay [3]; 93.5% in assay [4] (setting [7]); 111% in assay [4] (setting [8]). In assay [4] (H69AR cells + 2 uM doxorubicin), the differential viability (reversal) was 17.8% (inactive). Besides, the inhibition in assay [5] was -5.07% (inactive); in assay [6], -2.26% (inactive).

For the molecule `Cc1cccc(-n2nnnc2SCc2csc(-c3ccccc3)n2)c1`, the viability in assay [1] was 95% (inactive); in assay [2], 101% (inactive); in assay [3], 93.9% (inactive); in assay [4] (setting [7]), 88%; in assay [4] (setting [8]), 93.9%. Moreover, the differential viability (reversal) in assay [4] (H69AR cells + 2 uM doxorubicin) is 5.89% (inactive). For the same molecule, the inhibition in assay [5] is 6.44% (inactive); in assay [6], 2.58% (inactive).

On to `CCc1nnc(NC(=O)CSc2nnc(-c3ccccc3OC)n2-c2ccccc2)s1`, for which the viability is 77% (inactive) in assay [1]; 108% (inactive) in assay [2]; 85.2% (inactive) in assay [3]; 87% in assay [4] (setting [7]); 85.2% in assay [4] (setting [8]). For the same molecule, the differential viability (reversal) in assay [4] (H69AR cells + 2 uM doxorubicin) was -1.85% (inactive). Besides, the inhibition was -1.73% (inactive) in assay [5] and -1.45% (inactive) in assay [6].

For `N#Cc1ccc(CSc2nnc(-c3cccs3)n2-c2ccccc2)cc1`, the viability in assay [1] was 78% (inactive); in assay [2], 78% (inactive); in assay [3] it was 78% (inactive); in assay [4] (setting [7]) it was 44%; in assay [4] (setting [8]), 78%. The differential viability (reversal) in assay [4] (H69AR cells + 2 uM doxorubicin) is 34.1% (inactive). Further, the inhibition in assay [5] was -0.82% (inactive); in assay [6], -7.1% (inactive).

Turning to `COc1cc(C2Oc3cc(C4Oc5cc(O)cc(O)c5C(=O)C4O)ccc3OC2CO)ccc1O` (centres undefined), the viability in assay [1] was 106% (inactive); in assay [2], 85.7% (inactive); in assay [3] it was 97.4% (inactive); in assay [4] (setting [7]), 93.2%; in assay [4] (setting [8]), 97.4%. In addition, the differential viability (reversal) in assay [4] (H69AR cells + 2 uM doxorubicin) is 4.15% (inactive). Further, the figures for the inhibition in assay [5] and in assay [6] were 1.3% (inactive) and -3.5% (inactive), respectively.

Regarding `O=C1CC(c2ccccc2)Cc2nc(N3CCc4ccccc43)ncc21` (centres undefined), the viability is 79% (inactive) in assay [1]; 108% (inactive) in assay [2]; 76.5% (inactive) in assay [3]; 64.6% in assay [4] (setting [7]); 76.5% in assay [4] (setting [8]). The differential viability (reversal) in assay [4] (H69AR cells + 2 uM doxorubicin) was 12% (inactive). For the same molecule, the inhibition in assay [5] was -6.89% (inactive); in assay [6], 1.82% (inactive).

For `COC(=O)c1cccc(Nc2cc(C)nc(-c3ccccc3O)n2)c1`, the viability was 69% (inactive) in assay [1]; 62.3% (inactive) in assay [2]; 64.4% (inactive) in assay [3]; 70.7% in assay [4] (setting [7]); 64.4% in assay [4] (setting [8]). Besides, the differential viability (reversal) in assay [4] (H69AR cells + 2 uM doxorubicin) is -6.26% (inactive). The inhibition in assay [5] is 0% (inactive); in assay [6] it was 2.18% (inactive).

On to `CC(C)CC(c1nnnn1C(C)(C)C)N1CCN(C2CCCC2)CC1` (centres undefined), for which the viability in assay [1] was 101% (inactive); in assay [2], 96.6% (inactive); in assay [3] it was 95.2% (inactive); in assay [4] (setting [7]), 84.8%; in assay [4] (setting [8]), 95.2%. Further, in assay [4] (H69AR cells + 2 uM doxorubicin), the differential viability (reversal) is 10.4% (inactive). Further, the inhibition in assay [5] is -7.33% (inactive); in assay [6] it was 2.91% (inactive).

`CC(=O)Nc1ccc(NC(=O)Cn2cnc3c(cnn3C(C)(C)C)c2=O)cc1`: the viability in assay [1] is 101% (inactive); in assay [2] it was 87.9% (inactive); in assay [3], 98.9% (inactive); in assay [4] (setting [7]), 85.1%; in assay [4] (setting [8]), 98.9%. Further, the differential viability (reversal) in assay [4] (H69AR cells + 2 uM doxorubicin) was 13.8% (inactive). For the same molecule, the inhibition in assay [5] was -5.47% (inactive); in assay [6], 3.27% (inactive).

With `CSc1ncc(Cl)c(C(=O)Nc2ccc(S(=O)(=O)N3CCOCC3)cc2)n1`, the viability was 85% (inactive) in assay [1]; 97% (inactive) in assay [2]; 101% (inactive) in assay [3]; 91.8% in assay [4] (setting [7]); 101% in assay [4] (setting [8]). Moreover, the differential viability (reversal) in assay [4] (H69AR cells + 2 uM doxorubicin) is 9.55% (inactive). For the same molecule, the inhibition was -7.67% (inactive) in assay [5] and 0.36% (inactive) in assay [6].

The values are drawn from PubChem BioAssay.
